GSK3beta inhib: blocks human GSK3beta kinase activity. AID 2097. actives 0.038% (n = 300,000). GST-GSK3beta kinase, ADP-Glo luminescence, 60 min; stronger effect = lower value. activity score (negative = inhibition), % at 10 µM. P49841;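 active = more than half of replicate wells score below -50%, meaning over 50% inhibition versus plate controls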;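 note: 0% = median DMSO wells and -100% = median GW8510 positive control wells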
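Test system: GST-tagged human GSK3beta kinase, cell-free; evaluation: activity score scaled between in-plate DMSO and GW8510 controls; measured by: ADP-Glo luminescence; incubation: 60 min reaction, RT; benchmarks: DMSO and 20 µM GW8510; reagent: peptide substrate plus 25 µM ATP (final); medium: Tris/MgCl2 kinase buffer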
GSK3A inh: human GSK-3 alpha kinase inhibition; inhibition, % at 10 µM; ADP-Glo luminescence, 60 min; actives 0.1% (n = 320,000);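 active = more than half of replicates show inhibition above 20%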;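 note: GST-tagged GSK-3 alpha with peptide substrate and 25 µM ATP; 0% = DMSO neutral wells and 100% = GW8510 positive control wells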
Target sequence (P49840 whole entry, looked up): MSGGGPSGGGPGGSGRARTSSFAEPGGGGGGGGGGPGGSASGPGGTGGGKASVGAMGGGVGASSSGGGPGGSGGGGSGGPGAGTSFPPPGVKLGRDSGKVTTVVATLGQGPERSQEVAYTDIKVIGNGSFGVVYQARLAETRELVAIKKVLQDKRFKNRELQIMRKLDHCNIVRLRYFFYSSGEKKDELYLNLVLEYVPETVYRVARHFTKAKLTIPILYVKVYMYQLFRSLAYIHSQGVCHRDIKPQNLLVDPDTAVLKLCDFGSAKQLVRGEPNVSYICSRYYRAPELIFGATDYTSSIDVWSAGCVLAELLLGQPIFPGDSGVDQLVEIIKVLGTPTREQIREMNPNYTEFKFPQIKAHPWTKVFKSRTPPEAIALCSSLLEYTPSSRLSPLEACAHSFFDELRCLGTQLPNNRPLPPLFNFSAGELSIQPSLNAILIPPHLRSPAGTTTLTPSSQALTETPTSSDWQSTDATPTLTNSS
STK33 kinase inh: blocks human STK33 kinase activity; purified STK33, MBP phosphorylation, ADP-Glo luminescence; inhibition, % at 10 µM; Q9BYT3; actives 0.073% (n = 320,000);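 active = inhibition at or above 25%, using the most active replicate where run in duplicate; inactive = inhibition below 25%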
Dyrk1A ADPGlo: inhibitors of rat Dyrk1A kinase. Q63470. ADP-Glo luminescence, NFATc1 peptide. inhibition, % at 12.5 µM. actives 0.43% (n = 310,000). AID 504441; in the data active = inhibition above about 50%;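 note: plate controls were vehicle with enzyme for no effect and no enzyme for full effect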
ADP-Glo artifact: counter-screen for Dyrk1A inhibitors: ADP-Glo luciferase artifacts | 1,300 tested, under 10 active | shares compounds with Dyrk1A ADPGlo | AC50, µM (doses to about 12 µM), without a hit: top-dose activity change, negative = inhibition | ADP-Glo luciferase artifact assay, no Dyrk1A, luminescence;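 active = fitted half-maximal dose AC50 no more than ten times the top valid tested dose, with luminescence dropping as dose rises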
* = called active by the depositor; x = no result given. Many of the other results were omitted from the sample, so hits are more common in it than they were.

SMILES	GSK3beta inhib	GSK3A inh	STK33 kinase inh	Dyrk1A ADPGlo	others
OC(c1cc(C(F)(F)F)nc2c(Cl)cc(Cl)cc12)C1CCCCN1 (configuration not stated)	0	26	1	55*	ADP-Glo artifact=7%
Cc1nc(C#N)c(N/N=C/c2c(F)cccc2Cl)o1	0	1	0	3
N#CCCn1cc(/C=N/O)c(-c2cccc([N+](=O)[O-])c2)n1	-26	64*	0	20
COc1cc2c(cc1NC(=O)C(c1ccccc1)c1ccccc1)CCCC2	4	2	-1	-4
COc1cccc(/C=N/n2c(COc3ccccc3)n[nH]c2=S)c1O	-2	23	3	57*	ADP-Glo artifact=9%
COC1(OC)N=C(N)C2(C#N)C(c3ccc(F)cc3)C12C#N (configuration not stated)	1	1	-2	13
COc1ccc(C2NC(=S)NC3=C2CCc2cc(OC)ccc23)cc1 (configuration not stated)	-4	-1	-2	10
CCC1(c2ccc(F)cc2)NC(=O)N(CC(=O)Nc2ccc(C)c(S(=O)(=O)N3CCOCC3)c2)C1=O (configuration not stated)	0	-2	-1	-2
CCCn1c(=O)c(C(=O)NNC(=O)c2ccccc2Cl)c(O)c2ccccc21	0	-2	-1	-8
O=[N+]([O-])c1ccc(-c2nc3ccc([N+](=O)[O-])cc3[nH]2)cc1	2	0	0	29
c1cncc(-c2csc(-c3cccnc3)n2)c1	-2	1	8	86*	ADP-Glo artifact=9%
COc1ccc(-n2c(C)nc3cc(C(=O)NCc4ccco4)ccc32)cc1	0	-1	1	51*	ADP-Glo artifact=11%
CCNc1nc(N)nc(-c2cc(Cl)ccc2O)n1	-73*	72*	75*	67*	ADP-Glo artifact=6%
O=C(c1ccc(F)cc1)C1CCN(C(=S)NCC2CCCO2)CC1 (configuration not stated)	1	0	1	-2
OCc1cc(C(O)CNCCCCCCOCCCCc2ccccc2)ccc1O (configuration not stated)	0	9	0	53*	ADP-Glo artifact=9%
CCCN(CCC)CCCNc1ccc2nnc(-c3ccc(F)cc3)n2n1	-44	56*	2	13
Cc1c(Cl)c(C(F)(F)F)nn1CC(=O)N1CCSCC1	0	-4	-1	1
O=C(c1ccc(Cl)cc1)N1CCN(c2ccnc3cc(Cl)ccc23)CC1	0	x	x	8
N#Cc1c2ccc(O)cc2n2ccccc12	-11	26	32*	87*	ADP-Glo artifact=8%
c1cnc2ccc(-c3ccc4ncccc4c3)cc2c1	1	-1	12	87*	ADP-Glo artifact=9%
COc1ccc(N/C=C2\CCc3ccccc3C2=O)cc1	-4	9	9	22
Cc1cc(O)c2c(c1)C(=O)c1cc(O)cc(O)c1C2=O	-8	14	4	66*	ADP-Glo artifact=7%
O=c1c2ccccc2nnn1CSc1nnc(-c2ccc3c(c2)OCO3)o1	-24	44	-1	56*	ADP-Glo artifact=8%
CC(NCCN(C)C)C1CCC2C3CCc4cc(O)ccc4C3CCC12C (configuration not stated)	x	x	x	6
O=C(O)COc1ccc2occ(C(=O)c3ccccc3)c2c1	2	83*	1	66*	ADP-Glo artifact=8%
SMILES	GSK3beta inhib	GSK3A inh	STK33 kinase inh	Dyrk1A ADPGlo	others
Cc1cccc(Nc2nc(N)c([N+](=O)[O-])c(NCc3ccccc3)n2)c1	-5	7	1	18
COc1cc(/C=C2\SC(N)=NC2=O)ccc1O	6	6	26*	90*	ADP-Glo artifact=7%
CCOc1ccc(N2C(=O)C3Sc4[nH]c(=O)sc4C(c4ccc(OC)c(OC)c4)C3C2=O)cc1 (configuration not stated)	0	-2	-3	-4
COc1ccccc1-c1sc2ccccc2c1C#Cc1ccc(N(C)C)cc1	x	-2	0	51*	ADP-Glo artifact=8%
O=C(O)c1ccc(-c2ccc(/C=c3/sc4nc5ccccc5n4c3=O)o2)cc1Cl	0	-4	0	54*	ADP-Glo artifact=11%
CCN1C(=O)/C(=C2/Sc3ccccc3N2CC)S/C1=N\c1ncn[nH]1	-1	11	9	61*	ADP-Glo artifact=9%
COc1c(O)cc2oc(-c3ccc(O)cc3)cc(=O)c2c1O	-3	6	7	30
c1ccc2c(CSc3nnc(-c4ccncc4)o3)cccc2c1	-26	33	-1	25
CC(=O)c1ccc(N=Nc2c(C)[nH][nH]c2=O)cc1	-8	26	3	24
CC(=O)c1ccc(N=C2NC(=O)C(CO)(CO)S2)cc1	-1	-2	0	2
CCn1c2ccc(Cl)cc2c2nc3ccccc3nc21	1	x	2	x
COc1cccc(/C=C2\Oc3cc(OCC(=O)N4Cc5ccccc5C[C@H]4C(=O)O)ccc3C2=O)c1	1	5	15	16
COc1ccc2c(c1)C(=NNc1ccc(C(=O)O)cc1)c1cc(OC)ccc1-2	2	2	-3	83*	ADP-Glo artifact=10%
COc1ccc(Nc2nc(NCCCN3CCOCC3)nc(N)c2[N+](=O)[O-])cc1	-56*	85*	2	14
COc1cccc(NC(=O)c2sc(NC(=O)c3ccncc3)nc2C)c1	-5	-3	4	54*	ADP-Glo artifact=8%
CCOc1cc(C(=O)OC(C(=O)NC(=O)NC)c2ccccc2)ccc1OCC(=O)N1CCOCC1 (configuration not stated)	x	-2	0	-5
COc1ccc(/C=C/c2nc3ccccc3n2C)cc1	-38	45	50*	30
O=C(Nc1nc2c(s1)CCCC2)c1ccc(N2C(=O)CCC2=O)cc1	2	0	2	67*	ADP-Glo artifact=8%
COc1ccc(C(=O)Nc2cc(C)nn2-c2cccc(F)c2)cc1OC	0	1	-2	1
CC1(C)Cc2cccc(C(=O)Nc3ccncc3)c2O1	1	73*	10	46
O=C1c2ccccc2-c2onc3ccc(NCCCn4ccnc4)c1c23	-29	63*	48*	x
COc1ccc(OC)c(N)c1	2	0	0	3
Cc1cc(NCCCn2ccnc2)n2ncc(-c3ccc(Cl)cc3)c2n1	-9	12	18	56*	ADP-Glo artifact=10%
O=C1/C(=C/c2ccc3c(c2)OCO3)Oc2cc(OCC(=O)N3CCC[C@H]3C(=O)O)ccc21	1	59*	5	71*	ADP-Glo artifact=16%
NS(=O)(=O)c1ccc(Nc2nc(-c3ccc(F)cc3)cs2)cc1	-8	13	2	21
O=c1cc(-c2ccccc2)oc2cc(O)c(O)c(O)c12	x	x	x	57*	ADP-Glo artifact=10%
Cc1ccc2nc(C)cc(Cl)c2c1	1	x	-1	-1
COc1ccc(-c2nc(N)ncc2-c2ccccc2)c(O)c1	4	3	4	-1
Cn1cnc2c(=O)sc3ccccc3c21	-7	5	2	70*	ADP-Glo artifact=11%
